In ChEMBL document CHEMBL3872252, “New bithiazolyl hydrazones: Novel synthesis, characterization and antitubercular evaluation” (Bioorg Med Chem Lett, 2017):
Values after ≈ are worked out from the molar mass of the structure shown.

Key:
Bacillus subtilis [1] = assay: Antibacterial activity against Bacillus subtilis; type: functional
Escherichia coli [2] = assay: Antibacterial activity against Escherichia coli; type: functional
Pseudomonas aeruginosa [3] = assay: Antibacterial activity against Pseudomonas aeruginosa; type: functional
Staphylococcus aureus [4] = assay: Antibacterial activity against Staphylococcus aureus; type: functional
[5] = Cytotoxicity against human THP1 cells by MTT assay; type: toxicity, cell-based, THP-1; conditions: for GI50: THP1 cells; for GI90: thp-1
[6] = Selectivity index, ratio of GI50 for human HCT116 cells to MIC90 for Mycobacterium bovis BCG ATCC 35743 active stage; type: toxicity, cell-based, HCT-116; conditions: read-out: Selectivity Index
Summary of the method: (§1)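 Cytotoxicity was measured on human MCF-7, HCT116 and THP-1 cells by MTT assay, with paclitaxel as reference. GI50 is the concentration inhibiting 50% of cell growth. The selectivity index is GI50 for the given cell line divided by MIC90 for the given mycobacterial strain and stage.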

Staphylococcus aureus [7] = assay: Growth inhibition of Staphylococcus aureus at 30 ug/ml; type: functional; conditions: read-out: GI
Bacillus subtilis [8] = assay: Growth inhibition of Bacillus subtilis at 10 ug/ml; type: functional; conditions: read-out: GI
Pseudomonas aeruginosa [9] = assay: Growth inhibition of Pseudomonas aeruginosa at 3 ug/ml; type: functional; conditions: read-out: GI
Summary of the method: (§2)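 Screened against Gram-negative E. coli and P. aeruginosa and Gram-positive S. aureus and B. subtilis. Compound was tested at 3 µg/ml, and the read-out is percent growth inhibition.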

[10] = Selectivity index, ratio of GI50 for human HCT116 cells to MIC90 for Mycobacterium bovis BCG ATCC 35743 dormant stage; type: toxicity, cell-based, HCT-116; conditions: read-out: Selectivity Index
Summary of the method: (§3)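 Cytotoxicity was measured on human MCF-7, HCT116 and THP-1 cells by MTT assay, with paclitaxel as reference. The selectivity index is GI50 for the given cell line divided by MIC90 for the given mycobacterial strain and stage.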

[11] = Selectivity index, ratio of GI50 for human THP1 cells to MIC90 for Mycobacterium tuberculosis H37Ra ATCC 25177 dormant stage; type: toxicity, cell-based, THP-1; conditions: read-out: Selectivity Index; summary of the method: as §3
[12] = Antitubercular activity against Mycobacterium tuberculosis H37Ra ATCC 25177 active stage infected in human THP1 cells measured on day 8 by nitrate reductase assay; type: functional, THP-1; conditions: ATCC 25177, 192 h
Bacillus subtilis [13] = assay: Growth inhibition of Bacillus subtilis at 30 ug/ml; type: functional; conditions: read-out: GI
Escherichia coli [14] = assay: Growth inhibition of Escherichia coli at 30 ug/ml; type: functional; conditions: read-out: GI
[15] = Antitubercular activity against Mycobacterium tuberculosis H37Ra ATCC 25177 active stage measured on day 8 by XTT reduction menadione based two-fold dilution assay; type: functional; conditions: ATCC 25177, 192 h
Summary of the method: (§4)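 M. tuberculosis H37Ra ATCC 25177 was exposed to 0.7–100 μg/mL in two-fold steps (0.7, 1.5, 3.1 … 100). Active stage was read after 8 days and dormant stage after 12 days of incubation. Inhibition was read by XTT reduction menadione assay (XRMA), absorbance 470 nm. MIC90 is the concentration giving ≥90% inhibition (µg/mL).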

[16] = Antitubercular activity against Mycobacterium bovis BCG ATCC 35743 active stage measured on day 8 by nitrate reductase based two-fold dilution assay; type: functional, Mycobacterium bovis BCG str. ATCC 35743; conditions: Mycobacterium tuberculosis variant bovis BCG, ATCC 35743, 192 h
[17] = Selectivity index, ratio of GI50 for human HCT116 cells to MIC90 for Mycobacterium tuberculosis H37Ra ATCC 25177 dormant stage; type: toxicity, cell-based, HCT-116; conditions: read-out: Selectivity Index; summary of the method: as §3
[18] = Antitubercular activity against Mycobacterium tuberculosis H37Ra ATCC 25177 dormant stage measured on day 12 by XTT reduction menadione based two-fold dilution assay; type: functional; conditions: ATCC 25177, 288 h; summary of the method: as §4
Escherichia coli [19] = assay: Growth inhibition of Escherichia coli at 10 ug/ml; type: functional; conditions: read-out: GI
Staphylococcus aureus [20] = assay: Growth inhibition of Staphylococcus aureus at 10 ug/ml; type: functional; conditions: read-out: GI
[21] = Antitubercular activity against Mycobacterium tuberculosis H37Ra ATCC 25177 dormant stage infected in human THP1 cells measured on day 12 by nitrate reductase assay; type: functional, THP-1; conditions: ATCC 25177, 288 h
Pseudomonas aeruginosa [22] = assay: Growth inhibition of Pseudomonas aeruginosa at 10 ug/ml; type: functional; conditions: read-out: GI
[23] = Selectivity index, ratio of GI50 for human HCT116 cells to MIC90 for Mycobacterium tuberculosis H37Ra ATCC 25177 active stage; type: toxicity, cell-based, HCT-116; conditions: read-out: Selectivity Index; summary of the method: as §1
Pseudomonas aeruginosa [24] = assay: Growth inhibition of Pseudomonas aeruginosa at 30 ug/ml; type: functional; conditions: read-out: GI
Bacillus subtilis [25] = assay: Growth inhibition of Bacillus subtilis at 3 ug/ml; type: functional; conditions: read-out: GI; summary of the method: as §2
[26] = Cytotoxicity against human HCT116 cells by MTT assay; type: toxicity, cell-based, HCT-116; conditions: for GI50: HCT116 cells; for GI90: hct-116
[27] = Cytotoxicity against human MCF7 cells by MTT assay; type: toxicity, cell-based; conditions: for GI50: MCF7 cells; for GI90: mcf7
Escherichia coli [28] = assay: Growth inhibition of Escherichia coli at 3 ug/ml; type: functional; conditions: read-out: GI; summary of the method: as §2
Staphylococcus aureus [29] = assay: Growth inhibition of Staphylococcus aureus at 3 ug/ml; type: functional; conditions: read-out: GI; summary of the method: as §2
[30] = Antitubercular activity against Mycobacterium bovis BCG ATCC 35743 dormant stage measured on day 12 by nitrate reductase based two-fold dilution assay; type: functional, Mycobacterium bovis BCG str. ATCC 35743; conditions: Mycobacterium tuberculosis variant bovis BCG, ATCC 35743, 288 h
[31] = Selectivity index, ratio of GI50 for human MCF7 cells to MIC90 for Mycobacterium bovis BCG ATCC 35743 active stage; type: toxicity, cell-based; conditions: read-out: Selectivity Index; summary of the method: as §1
[32] = Selectivity index, ratio of GI50 for human MCF7 cells to MIC90 for Mycobacterium bovis BCG ATCC 35743 dormant stage; type: toxicity, cell-based; conditions: read-out: Selectivity Index; summary of the method: as §3
[33] = Selectivity index, ratio of GI50 for human MCF7 cells to MIC90 for Mycobacterium tuberculosis H37Ra ATCC 25177 active stage; type: toxicity, cell-based; conditions: read-out: Selectivity Index; summary of the method: as §1
[34] = Selectivity index, ratio of GI50 for human THP1 cells to MIC90 for Mycobacterium tuberculosis H37Ra ATCC 25177 active stage; type: toxicity, cell-based, THP-1; conditions: read-out: Selectivity Index; summary of the method: as §1
[35] = Selectivity index, ratio of GI50 for human THP1 cells to MIC90 for Mycobacterium bovis BCG ATCC 35743 dormant stage; type: toxicity, cell-based, THP-1; conditions: read-out: Selectivity Index; summary of the method: as §3
[36] = Selectivity index, ratio of GI50 for human MCF7 cells to MIC90 for Mycobacterium tuberculosis H37Ra ATCC 25177 dormant stage; type: toxicity, cell-based; conditions: read-out: Selectivity Index; summary of the method: as §3
[37] = Selectivity index, ratio of GI50 for human THP1 cells to MIC90 for Mycobacterium bovis BCG ATCC 35743 active stage; type: toxicity, cell-based, THP-1; conditions: read-out: Selectivity Index; summary of the method: as §1

`CC1(C)S[C@@H]2[C@H](NC(=O)[C@H](N)c3ccccc3)C(=O)N2[C@H]1C(=O)O` [AMPICILLIN] showed an MIC (Bacillus subtilis [1]) of 10.3 µg/mL (≈ 29.5 µM), an MIC (Escherichia coli [2]) of 1.46 µg/mL (≈ 4.18 µM) and an MIC (Pseudomonas aeruginosa [3]) of 4.36 µg/mL (≈ 12.5 µM). For the same molecule, the MIC (Staphylococcus aureus [4]) was 1 µg/mL (≈ 2.86 µM).

For `C/C(=N\Nc1nc(-c2ccc(Br)cc2)cs1)c1sc(-c2ccccc2)nc1C`, the GI50 [5] was 48.9 µg/mL (≈ 104 µM), the GI90 [5] was over 100 µg/mL and the selectivity ratio [6] was 1. For the same molecule, the inhibition of growth at 30 µg/mL (Staphylococcus aureus [7]) was 96.8%, the inhibition of growth at 10 µg/mL (Bacillus subtilis [8]) was 93.8% and the inhibition of growth at 3 µg/mL (Pseudomonas aeruginosa [9]) was 94.3%. For the same molecule, the selectivity ratio [10] was 1, the selectivity ratio [11] was 1 and the MIC90 [12] was over 100 µg/mL. The inhibition of growth at 30 µg/mL (Bacillus subtilis [13]) was 96.5%, the IC50 (Bacillus subtilis [1]) was 0.526 µg/mL (≈ 1.12 µM) and the MIC (Bacillus subtilis [1]) was 1.95 µg/mL (≈ 4.15 µM). It also gave an inhibition of growth at 30 µg/mL (Escherichia coli [14]) of 96.7%, an IC50 [15] of 0.18 µg/mL (≈ 0.383 µM) and an MIC90 [15] of over 100 µg/mL. It also gave an IC50 [16] of over 100 µg/mL, an MIC90 [16] of over 100 µg/mL and a selectivity ratio [17] of 1. The IC50 [18] was 0.14 µg/mL (≈ 0.298 µM), the MIC90 [18] was 57.7 µg/mL (≈ 123 µM) and the inhibition of growth at 10 µg/mL (Escherichia coli [19]) was 94.4%. For the same molecule, the IC50 (Escherichia coli [2]) was 0.475 µg/mL (≈ 1.01 µM), the MIC (Escherichia coli [2]) was 1.14 µg/mL (≈ 2.43 µM) and the inhibition of growth at 10 µg/mL (Staphylococcus aureus [20]) was 94.3%. The MIC90 [21] was over 100 µg/mL, the inhibition of growth at 10 µg/mL (Pseudomonas aeruginosa [22]) was 95.8% and the IC50 (Pseudomonas aeruginosa [3]) was 0.416 µg/mL (≈ 0.886 µM). For the same molecule, the MIC (Pseudomonas aeruginosa [3]) was 1.05 µg/mL (≈ 2.24 µM), the selectivity ratio [23] was 1 and the inhibition of growth at 30 µg/mL (Pseudomonas aeruginosa [24]) was 98.4%. It also gave an IC50 (Staphylococcus aureus [4]) of 0.453 µg/mL (≈ 0.965 µM), an MIC (Staphylococcus aureus [4]) of 1.84 µg/mL (≈ 3.92 µM) and an inhibition of growth at 3 µg/mL (Bacillus subtilis [25]) of 92.3%. The GI50 [26] was 55.6 µg/mL (≈ 118 µM), the GI90 [26] was over 100 µg/mL and the GI50 [27] was 26.3 µg/mL (≈ 56.1 µM). It also gave a GI90 [27] of over 100 µg/mL, an inhibition of growth at 3 µg/mL (Escherichia coli [28]) of 93% and an inhibition of growth at 3 µg/mL (Staphylococcus aureus [29]) of 92.8%. The IC50 [30] was over 100 µg/mL and the MIC90 [30] was over 100 µg/mL.

`C/C(=N\Nc1nc(-c2ccccc2)cs1)c1sc(C)nc1C` gave a GI50 [5] of over 100 µg/mL, a GI90 [5] of over 100 µg/mL and a selectivity ratio [6] of 2. The inhibition of growth at 30 µg/mL (Staphylococcus aureus [7]) was 81.3%, the inhibition of growth at 10 µg/mL (Bacillus subtilis [8]) was 81.5% and the inhibition of growth at 3 µg/mL (Pseudomonas aeruginosa [9]) was 81.8%. The selectivity ratio [10] was 26, the selectivity ratio [11] was 6 and the MIC90 [12] was 32.5 µg/mL (≈ 99.1 µM). The inhibition of growth at 30 µg/mL (Bacillus subtilis [13]) was 79.9%, the selectivity ratio [31] was 2 and the selectivity ratio [32] was 26. For the same molecule, the inhibition of growth at 30 µg/mL (Escherichia coli [14]) was 82.3%, the selectivity ratio [33] was 4 and the IC50 [15] was 0.82 µg/mL (≈ 2.5 µM). It also gave an MIC90 [15] of 25.3 µg/mL (≈ 77.1 µM), an IC50 [16] of 11.6 µg/mL (≈ 35.4 µM) and an MIC90 [16] of 40.4 µg/mL (≈ 123 µM). For the same molecule, the selectivity ratio [17] was 6, the IC50 [18] was 2 µg/mL (≈ 6.09 µM) and the MIC90 [18] was 16.5 µg/mL (≈ 50.1 µM). It also gave an inhibition of growth at 10 µg/mL (Escherichia coli [19]) of 83.7%, a selectivity ratio [34] of 4 and an inhibition of growth at 10 µg/mL (Staphylococcus aureus [20]) of 82.8%. The MIC90 [21] was 23.4 µg/mL (≈ 71.3 µM), the inhibition of growth at 10 µg/mL (Pseudomonas aeruginosa [22]) was 84% and the selectivity ratio [35] was 26. It also gave a selectivity ratio [36] of 6, a selectivity ratio [23] of 4 and a selectivity ratio [37] of 2. For the same molecule, the inhibition of growth at 30 µg/mL (Pseudomonas aeruginosa [24]) was 82.4%, the inhibition of growth at 3 µg/mL (Bacillus subtilis [25]) was 79.2% and the GI50 [26] was over 100 µg/mL. It also gave a GI90 [26] of over 100 µg/mL, a GI50 [27] of over 100 µg/mL and a GI90 [27] of over 100 µg/mL. For the same molecule, the inhibition of growth at 3 µg/mL (Escherichia coli [28]) was 81.8%, the inhibition of growth at 3 µg/mL (Staphylococcus aureus [29]) was 80.7% and the IC50 [30] was 3.81 µg/mL (≈ 11.6 µM). It also gave an MIC90 [30] of 17.2 µg/mL (≈ 52.4 µM).
